Reference: ChEMBL document CHEMBL3868583, “6-Aryl substituted 4-(4-cyanomethyl) phenylamino quinazolines as a new class of isoform-selective PI3K-alpha inhibitors” (Eur J Med Chem, 2016)

Columns and labels:
[1] = tested on: MCF7; experiment: Induction of cell cycle arrest in human MCF7 cells assessed as accumulation at G1 phase at 10 uM after 24 hrs by propidium iodide-staining based FACS analysis (reference value: 50 %); type: functional
Outline: (§1)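 MCF-7 or PC-3 cells treated at indicated concentrations for 24 h, pelleted, PBS-washed, fixed in ice-cold 70% ethanol overnight at 4 °C. RNase 0.2 mg/mL 1 h at 37 °C, propidium iodide 10 µg/mL 30 min dark. 10,000 events (FL2-A vs FL2-W) by flow cytometry; fractions in apoptosis/sub-G1, G1, S, G2-M.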

[2] = tested on: MCF7; experiment: Induction of cell cycle arrest in human MCF7 cells assessed as accumulation at G2 phase at 10 uM after 24 hrs by propidium iodide-staining based FACS analysis (reference value: 20 %); type: functional; outline: as §1
[3] = tested on: MCF7; experiment: Induction of cell cycle arrest in human MCF7 cells assessed as apoptotic cells at 10 uM after 24 hrs by propidium iodide-staining based FACS analysis (reference value: 8 %); type: functional; outline: as §1
[4] = tested on: MCF7; experiment: Induction of cell cycle arrest in human MCF7 cells assessed as accumulation at G1 phase at 30 uM after 24 hrs by propidium iodide-staining based FACS analysis (reference value: 50 %); type: functional; outline: as §1
[5] = tested on: MCF7; experiment: Induction of cell cycle arrest in human MCF7 cells assessed as accumulation at G2 phase at 30 uM after 24 hrs by propidium iodide-staining based FACS analysis (reference value: 20 %); type: functional; outline: as §1
[6] = tested on: MCF7; experiment: Induction of cell cycle arrest in human MCF7 cells assessed as accumulation at S phase at 30 uM after 24 hrs by propidium iodide-staining based FACS analysis (reference value: 30 %); type: functional; outline: as §1
[7] = tested on: MCF7; experiment: Induction of apoptosis in human MCF7 cells assessed as loss of mitochondrial membrane potential at 10 uM after 24 hrs by rhodamine-123-staining based FACS analysis (reference value: 7 % ); type: functional
Outline: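 Cells (MCF-7 or PC-3) exposed to indicated concentrations for 24 h; rhodamine-123 (5 µM) added 1 h before end. Cells collected, PBS-washed; fluorescence of 10,000 events read in FL-1 by flow cytometry, loss of mitochondrial potential scored as decreased intensity.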

[8] = tested on: Mus musculus; experiment: Toxicity in Swiss mouse implanted with Swiss mouse EAC cells assessed as body weight at 25 mg/kg, ip administered for 1 to 9 days measured on day 9 (reference value: 27.7 g); type: organism-based, Ehrlich; conditions: in vivo
[9] = tested on: Mus musculus; experiment: Toxicity in Swiss mouse implanted with Swiss mouse EAT cells assessed as body weight at 25 mg/kg, ip administered for 1 to 9 days measured on day 1 (reference value: 21.6 g); type: organism-based; conditions: in vivo
[10] = tested on: Mus musculus; experiment: Toxicity in Swiss mouse implanted with Swiss mouse EAT cells assessed as body weight at 25 mg/kg, ip administered for 1 to 9 days measured on day 5 (reference value: 22.6 g); type: organism-based; conditions: in vivo
[11] = tested on: Mus musculus; experiment: Toxicity in Swiss mouse implanted with Swiss mouse EAT cells assessed as body weight at 15 mg/kg, ip administered for 1 to 9 days measured on day 9 (reference value: 22.8 g); type: organism-based; conditions: in vivo
[12] = tested on: Mus musculus; experiment: Toxicity in Swiss mouse implanted with Swiss mouse EAT cells assessed as body weight at 15 mg/kg, ip administered for 1 to 9 days measured on day 13 (reference value: 24.1 g); type: organism-based; conditions: in vivo
[13] = tested on: Mus musculus; experiment: Toxicity in Swiss mouse implanted with Swiss mouse EAT cells assessed as mortality at 15 mg/kg, ip administered for 1 to 9 days measured on day 9 and 13; type: organism-based; conditions: in vivo
Outline: (§2)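 EAC cells harvested from 8–10-day ascitic Swiss mice; 1×10^7 cells injected intramuscularly into right thigh of Swiss male mice on day 0. Randomized next day: treated n=7, saline control n=10 (0.2 ml i.p.). Dosing i.p. days 1–9. […] Body weight and mortality tracked.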

[14] = tested on: Mus musculus; experiment: Toxicity in Swiss mouse implanted with Swiss mouse EAT cells assessed as mortality at 25 mg/kg, ip administered for 1 to 9 days measured on day 9 and 13; type: organism-based; conditions: in vivo; outline: as §2
[15] = Cytotoxicity against human PC3 cells assessed as cell growth inhibition after 6 hrs by MTT assay; type: functional; conditions: PC-3, 6 h
[16] = Cytotoxicity against human PC3 cells assessed as cell growth inhibition after 24 hrs by MTT assay; type: functional; conditions: PC-3, 24 h
[17] = target: Phosphatidylinositol 4,5-bisphosphate 3-kinase catalytic subunit alpha isoform (Homo sapiens, UniProt P42336); experiment: Inhibition of PI3Kalpha in human PC3 cells assessed as suppression of akt phosphorylation at Ser-473 residue at 30 uM Western blot analysis; type: cell-based; conditions: PC-3
[18] = tested on: PC-3; experiment: Induction of cell cycle arrest in human PC3 cells assessed as apoptotic cells at 10 uM after 24 hrs by propidium iodide-staining based FACS analysis (reference value: 2 %); type: functional
Outline: (§3)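 PC-3 cells exposed 24 h at indicated concentrations, pelleted, fixed overnight in ice-cold 70% ethanol at 4 °C, RNase 0.2 mg/mL at 37 °C 1 h, propidium iodide 10 µg/mL 30 min in dark; 10,000 events acquired (FL2-A vs FL2-W); DNA histograms modelled for apoptotic (sub-G1), G1, S and G2-M fractions.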

[19] = tested on: PC-3; experiment: Induction of cell cycle arrest in human PC3 cells assessed as accumulation at G2 phase at 10 uM after 24 hrs by propidium iodide-staining based FACS analysis (reference value: 17 %); type: functional; outline: as §1
[20] = tested on: PC-3; experiment: Induction of cell cycle arrest in human PC3 cells assessed as accumulation at S phase at 10 uM after 24 hrs by propidium iodide-staining based FACS analysis (reference value: 44 %); type: functional; outline: as §1
[21] = tested on: PC-3; experiment: Induction of cell cycle arrest in human PC3 cells assessed as accumulation at G1 phase at 20 uM after 24 hrs by propidium iodide-staining based FACS analysis (reference value: 39 %); type: functional; outline: as §1
[22] = tested on: PC-3; experiment: Induction of cell cycle arrest in human PC3 cells assessed as accumulation at S phase at 20 uM after 24 hrs by propidium iodide-staining based FACS analysis (reference value: 44 %); type: functional; outline: as §1
[23] = tested on: PC-3; experiment: Induction of cell cycle arrest in human PC3 cells assessed as apoptotic cells at 30 uM after 24 hrs by propidium iodide-staining based FACS analysis (reference value: 2 %); type: functional; outline: as §3
[24] = tested on: Mus musculus; experiment: Toxicity in Swiss mouse implanted with Swiss mouse EAC cells assessed as body weight at 70 mg/kg, ip administered for 1 to 9 days measured on day 1 (reference value: 22.8 g); type: organism-based, Ehrlich; conditions: in vivo
[25] = tested on: Mus musculus; experiment: Toxicity in Swiss mouse implanted with Swiss mouse EAC cells assessed as body weight at 70 mg/kg, ip administered for 1 to 9 days measured on day 5 (reference value: 26.2 g); type: organism-based, Ehrlich; conditions: in vivo
[26] = tested on: Mus musculus; experiment: Toxicity in Swiss mouse implanted with Swiss mouse EAC cells assessed as body weight at 70 mg/kg, ip administered for 1 to 9 days measured on day 12 (reference value: 28.4 g); type: organism-based, Ehrlich; conditions: in vivo
[27] = Anticancer activity against Swiss mouse EAC cells implanted in Swiss mouse assessed as tumor growth inhibition at 70 mg/kg, ip administered for 1 to 9 days measured on day 12 relative to control; type: functional; conditions: Ehrlich, read-out: TGI
Outline: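 Swiss mice given 1 × 10^7 EAC cells i.p. on day 0, randomized next day (treated n=7, control n=10). Compound given i.p. days 1-9; saline control (0.2 ml i.p.), 5-fluorouracil 20 mg/kg i.p. reference. Sacrificed day 12; ascitic fluid collected; % TGI from total peritoneal tumor cell count versus control.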

Sequence of Phosphatidylinositol 4,5-bisphosphate 3-kinase catalytic subunit alpha isoform (P42336 whole entry, canonical isoform): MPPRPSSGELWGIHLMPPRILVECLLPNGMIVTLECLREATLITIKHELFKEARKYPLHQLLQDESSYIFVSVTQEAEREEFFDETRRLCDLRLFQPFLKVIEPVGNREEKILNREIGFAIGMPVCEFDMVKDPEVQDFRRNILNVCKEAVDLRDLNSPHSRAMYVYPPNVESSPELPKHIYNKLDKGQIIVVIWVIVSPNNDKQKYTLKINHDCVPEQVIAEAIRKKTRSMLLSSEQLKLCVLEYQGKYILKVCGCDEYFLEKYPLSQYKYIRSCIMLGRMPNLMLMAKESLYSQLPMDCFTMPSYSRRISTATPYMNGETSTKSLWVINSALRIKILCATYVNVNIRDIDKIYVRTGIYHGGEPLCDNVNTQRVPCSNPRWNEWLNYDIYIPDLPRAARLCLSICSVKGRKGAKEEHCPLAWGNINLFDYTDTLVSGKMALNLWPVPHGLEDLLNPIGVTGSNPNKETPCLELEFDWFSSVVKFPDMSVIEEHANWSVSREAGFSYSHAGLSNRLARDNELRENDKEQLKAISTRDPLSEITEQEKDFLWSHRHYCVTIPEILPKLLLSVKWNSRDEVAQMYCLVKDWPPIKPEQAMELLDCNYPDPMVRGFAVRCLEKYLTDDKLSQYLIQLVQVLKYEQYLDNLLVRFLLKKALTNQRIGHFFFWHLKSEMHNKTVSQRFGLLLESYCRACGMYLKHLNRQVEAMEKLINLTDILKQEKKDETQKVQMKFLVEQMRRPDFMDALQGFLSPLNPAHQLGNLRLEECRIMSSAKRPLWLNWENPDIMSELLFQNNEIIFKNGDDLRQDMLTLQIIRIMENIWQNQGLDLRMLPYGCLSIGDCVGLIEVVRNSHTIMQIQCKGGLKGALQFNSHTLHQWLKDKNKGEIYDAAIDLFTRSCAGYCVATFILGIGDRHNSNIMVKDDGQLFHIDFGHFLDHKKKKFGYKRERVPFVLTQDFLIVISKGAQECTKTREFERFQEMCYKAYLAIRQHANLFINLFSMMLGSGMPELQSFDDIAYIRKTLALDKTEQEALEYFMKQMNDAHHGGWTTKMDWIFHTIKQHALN

Compound `N#CCc1ccc(Nc2ncnc3ccc(-c4ccc5[nH]ccc5c4)cc23)cc1` has an Activity [1] of 59%, an Activity [2] of 1% and an Activity [3] of 7%. For the same compound, the Activity [4] was 44%, the Activity [5] was 4% and the Activity [6] was 53%. It also gave an Activity [7] of 12%, an Activity [8] of 22.57 g and an Activity [9] of 20.14 g. The Activity [10] was 20.61 g, the Activity [11] was 20.71 g and the Activity [12] was 22.57 g. For the same compound, the Activity [13] was “Non-Toxic” and the Activity [14] was “Non-Toxic”.

In the case of `N#CCc1ccc(Nc2ncnc3ccc(-c4cncc5ccccc45)cc23)cc1`, the GI50 [15] is reported as 567 µM, the GI50 [16] is reported as 28 µM and the inhibition [17] is reported as 50%. It also gave an Activity [18] of 4%, an Activity [19] of 3% and an Activity [20] of 56%. For the same compound, the Activity [21] was 65%, the Activity [22] was 26% and the Activity [23] was 25%. The Activity [24] was 21.42 g, the Activity [25] was 23 g and the Activity [26] was 24.33 g. It also gave an inhibition in vivo at 70 mg/kg [27] of 25.8%.
